MPTP block = permeability transition pore inhibition; isolated mouse mitochondria, Ca2+ swelling absorbance, 30 min; actives 1.4% (n = 360,000); inhibition, % at 10 µM;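 active means inhibition of 50% or more, scaled per plate between neutral and stimulator controls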;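 further: 0% = DMSO wells given calcium and 100% = 1 mM EGTA wells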
CHOP inhibitor = CHOP inhibition in unfolded protein response | AID 2732 | actives 3.8% (n = 220,000) | inhibition, % at 10 µM | CHO-K1 CHOP-promoter luciferase, tunicamycin-induced, 15-18 h;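 active means compounds that reduced the stress-induced luciferase reporter signal by more than about 70% of percent inhibition, limit read from the data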;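 further: 0% = tunicamycin plus vehicle and 100% = wells without tunicamycin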
EBV gp42 inh = EBV gp42 inhibition | Q1HVG2 | Fluorescence polarization binding assay, mP read-out | inhibition, % (tested at 21.74 µM) | actives 0.42% (n = 220,000) | AID 1085; in the data active means inhibition above about 50%
Target sequence (Q1HVG2 whole entry, looked up): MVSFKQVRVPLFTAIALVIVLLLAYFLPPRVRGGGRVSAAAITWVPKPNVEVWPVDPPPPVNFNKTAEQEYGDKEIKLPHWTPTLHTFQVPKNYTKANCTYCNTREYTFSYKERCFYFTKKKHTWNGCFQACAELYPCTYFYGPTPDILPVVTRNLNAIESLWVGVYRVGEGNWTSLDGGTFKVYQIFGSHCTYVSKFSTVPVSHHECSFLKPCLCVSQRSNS
GRIN3A LBD mod = modulators (binders) of human NR3A ligand-binding domain; Tm shift relative to glycine control, % at 25 µM; NR3A LBD differential scanning fluorimetry, Tm shift; 0% = protein alone, 100% = glycine-bound protein; actives 2.5% (n = 340,000); AID 1259313;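 active means melting temperature shift of at least 10% of the positive control shift, at one fixed dose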
Tb MetRS inh = blocks T. brucei methionyl-tRNA synthetase activity; purified T. brucei MetRS, ATP depletion, Kinase-Glo luminescence; inhibition, % at 11.9 µM; actives 0.4% (n = 360,000); AID 624268;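 active means inhibition above a per-plate cutoff of the control wells' mean inhibition plus 3 SD, cut at about 5.5% in these data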;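 further: 0% = DMSO wells median and 100% = median of wells with control inhibitor compound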
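Material: parasite MetRS enzyme / Replication: singlicate, one well per compound / Signal: luminescence of leftover ATP / Schedule: 2 h aminoacylation at 25 °C after 15 min preincubation / Medium: HEPES-MgCl2-KCl buffer plus DTT, spermine, BSA, pyrophosphatase / Doses: 11.9 µM single point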
WT yeast gro inh = growth inhibition of WT yeast, mitochondrial fusion screen | inhibition, % at 10 µM | mitochondrial fusion phenotypic screen, WT strain | AID 1362 | actives 2.1% (n = 190,000); in the data active means inhibition above about 58%; tested in S. cerevisiae
Active calls of the source: *. An excerpt weighted towards active compounds, which were near 6.4% of everything screened.

Results for O=C(COc1cc([N+](=O)[O-])cc2cccnc12)NCCC1=CCCCC1 ?
MPTP block: -2; GRIN3A LBD mod: 1; Tb MetRS inh: 1

What do the screens show for `CSc1cccc(NC(=O)C2CCN(S(=O)(=O)c3ccc(F)cc3)CC2)c1`?
MPTP block: 4; CHOP inhibitor: 39; EBV gp42 inh: -19; GRIN3A LBD mod: 5; Tb MetRS inh: -1; WT yeast gro inh: 19

What do the screens show for `NS(=O)(=O)c1ccc(NC(=O)/C=C/c2cccc(Cl)c2)cc1`?
MPTP block: 0; CHOP inhibitor: -8; EBV gp42 inh: 0; GRIN3A LBD mod: 28*; Tb MetRS inh: 0; WT yeast gro inh: -9

How did O=C(CCN1C(=O)/C(=C/c2cccs2)SC1=S)Nc1ccc(C(=O)O)c(O)c1 do in these assays?
MPTP block: -2; GRIN3A LBD mod: 1; Tb MetRS inh: 0

How did O=c1c(/C=C(\O)c2ccccc2)nc2ccccc2n1-c1ccccc1 do in these assays?
MPTP block: 0; CHOP inhibitor: -32; EBV gp42 inh: 176*; GRIN3A LBD mod: 0; Tb MetRS inh: -1; WT yeast gro inh: 26

What do the screens show for `O=[N+]([O-])c1ccc(N/N=C/c2ccccc2O)cc1`?
MPTP block: 10; GRIN3A LBD mod: 38*; Tb MetRS inh: 2

How did COc1cccc(/C=N/n2c(CO)nc3ccccc32)c1OC do in these assays?
MPTP block: 1; CHOP inhibitor: 24; EBV gp42 inh: -3; GRIN3A LBD mod: -3; Tb MetRS inh: -1; WT yeast gro inh: 1

Results for O=C(Cc1cccs1)Nc1ccc(-c2nnc(-c3ccccc3)o2)cc1 ?
MPTP block: -5; GRIN3A LBD mod: 28*; Tb MetRS inh: 0

How did O=C1c2ccccc2C(=O)N1CCc1c(-c2ccccc2)[nH]c2ccccc12 do in these assays?
MPTP block: 0; GRIN3A LBD mod: 6; Tb MetRS inh: 0

How did COc1ccc(S(=O)(=O)N2c3ccccc3OCC2C(C)(C)C)cc1 (stereo not given) do in these assays?
MPTP block: 2; CHOP inhibitor: 8; EBV gp42 inh: -12; GRIN3A LBD mod: -3; Tb MetRS inh: 0; WT yeast gro inh: 77*

What do the screens show for `CCOC(=O)C1=C(C)n2c(s/c(=C/c3cccc([N+](=O)[O-])c3)c2=O)=NC1c1ccc(O)c(OC)c1` (stereo not given)?
MPTP block: -1; CHOP inhibitor: 30; EBV gp42 inh: -14; GRIN3A LBD mod: -4; Tb MetRS inh: 0; WT yeast gro inh: 70*

Results for Cc1nc(SC2CC(=O)N(c3cc(Cl)cc(Cl)c3)C2=O)nc2c1CCCC2 (stereo not given) ?
MPTP block: 2; CHOP inhibitor: 95*; EBV gp42 inh: 4; GRIN3A LBD mod: -12; Tb MetRS inh: 0

What do the screens show for `Cc1ccccc1OCCCC(=O)Nc1ccc(N2CCOCC2)cc1`?
MPTP block: 0; CHOP inhibitor: 24; EBV gp42 inh: 0; GRIN3A LBD mod: -6; Tb MetRS inh: -1; WT yeast gro inh: -5

What do the screens show for `COc1ccccc1OCC(=O)Sc1ccc(C)cc1`?
MPTP block: -1; CHOP inhibitor: 75*; EBV gp42 inh: -12; GRIN3A LBD mod: 7; Tb MetRS inh: 0; WT yeast gro inh: 3

What do the screens show for `Cc1nc2nc(-c3ccco3)nn2c(C)c1Cl`?
MPTP block: 0; CHOP inhibitor: 17; EBV gp42 inh: -9; GRIN3A LBD mod: -3; Tb MetRS inh: -1; WT yeast gro inh: 16

What do the screens show for `CCOc1cc(S(=O)(=O)n2cc(-c3ccc(F)cc3)c(N)n2)cc(OCC)c1OCC`?
MPTP block: -2; CHOP inhibitor: 74*; EBV gp42 inh: -12; GRIN3A LBD mod: -17; Tb MetRS inh: -1; WT yeast gro inh: 19

How did CCC(=O)NC1=C(Cl)C(=O)C(NC(=O)CC)=C(Cl)C1=O do in these assays?
MPTP block: 3; CHOP inhibitor: 87*; EBV gp42 inh: -16; GRIN3A LBD mod: -5; Tb MetRS inh: 1

How did CC(=O)Nc1ccc(NC(=O)c2ccc(-c3ccc([N+](=O)[O-])cc3)o2)cc1 do in these assays?
MPTP block: 2; GRIN3A LBD mod: 12*; Tb MetRS inh: 0

What do the screens show for `CCc1noc(C)c1C(=O)Nc1nc(-c2ccc(Cl)cc2Cl)cs1`?
MPTP block: 48; CHOP inhibitor: 73*; EBV gp42 inh: 11; GRIN3A LBD mod: -21; Tb MetRS inh: 1; WT yeast gro inh: 54

What do the screens show for `Cc1[nH]nc(-c2ccc(O)cc2O)c1-c1ccc(Cl)cc1`?
MPTP block: 20; CHOP inhibitor: 46; EBV gp42 inh: -16; GRIN3A LBD mod: 23*; Tb MetRS inh: -1; WT yeast gro inh: -7

What do the screens show for `Cc1ccc(NC(=O)c2cc(-c3ccc4c(c3)OCO4)on2)cc1C`?
MPTP block: 1; GRIN3A LBD mod: -1; Tb MetRS inh: -1

How did COc1cc(NC(=O)CNC(=O)Cn2c(C)cc3ccccc3c2=O)cc(OC)c1OC do in these assays?
MPTP block: -2; GRIN3A LBD mod: 1; Tb MetRS inh: 0

How did COc1ccc(OC)c2sc(NC(=O)c3ccc(Br)s3)nc12 do in these assays?
MPTP block: 0; CHOP inhibitor: 91*; EBV gp42 inh: 16; GRIN3A LBD mod: 0; Tb MetRS inh: -1; WT yeast gro inh: -17

How did Cc1nc2sc3c(c2c2nc(-c4ccco4)nn12)CCCC3 do in these assays?
CHOP inhibitor: 49; EBV gp42 inh: -16; WT yeast gro inh: -10

How did Cc1ccc(-c2onc3ccc(C=O)cc23)cc1 do in these assays?
MPTP block: -1; CHOP inhibitor: -12; EBV gp42 inh: 7; GRIN3A LBD mod: -1; Tb MetRS inh: -1; WT yeast gro inh: -6

How did CCOC(=O)c1cccc2c1-c1ccccc1/C2=N/O do in these assays?
MPTP block: 5; CHOP inhibitor: 82*; EBV gp42 inh: 7; GRIN3A LBD mod: -14; Tb MetRS inh: -1; WT yeast gro inh: 73*

How did CC(=O)c1sc(N2C(=O)c3oc4ccccc4c(=O)c3C2c2ccc(C)o2)nc1C (stereo not given) do in these assays?
WT yeast gro inh: 18

How did O=C(CSc1nc2ccccc2s1)NNC(=O)Nc1ccc(Cl)c(Cl)c1 do in these assays?
MPTP block: 2; CHOP inhibitor: 47; EBV gp42 inh: -6; GRIN3A LBD mod: 26*; Tb MetRS inh: -1; WT yeast gro inh: -9

How did Cc1cccc(-n2ncc3c(N4CCCc5ccccc54)ncnc32)c1 do in these assays?
MPTP block: 0; CHOP inhibitor: 29; EBV gp42 inh: -7; GRIN3A LBD mod: 1; Tb MetRS inh: 0; WT yeast gro inh: 71*

Results for CC(=O)Nc1c(S(=O)(=O)c2ccccc2)c2nc3ccccc3nc2n1Cc1ccccc1 ?
MPTP block: -18; CHOP inhibitor: 19; EBV gp42 inh: 2; GRIN3A LBD mod: -6; Tb MetRS inh: 0; WT yeast gro inh: 12

What do the screens show for `Cc1ccc(NC(=S)NC(NC(=O)c2ccco2)C(Cl)(Cl)Cl)cc1` (stereo not given)?
MPTP block: -2; CHOP inhibitor: 17; EBV gp42 inh: -1; GRIN3A LBD mod: 6; Tb MetRS inh: -2; WT yeast gro inh: 1

Assay outcomes (PubChem)
